Experimental data gathered from unrelated publications.
Protocols differ between the studies behind these lines.
Target: Interleukin-1 receptor-associated kinase 4 (IRAK4, Homo sapiens, UniProt Q9NWZ3)
Residues used in one study (Q9NWZ3 1-460): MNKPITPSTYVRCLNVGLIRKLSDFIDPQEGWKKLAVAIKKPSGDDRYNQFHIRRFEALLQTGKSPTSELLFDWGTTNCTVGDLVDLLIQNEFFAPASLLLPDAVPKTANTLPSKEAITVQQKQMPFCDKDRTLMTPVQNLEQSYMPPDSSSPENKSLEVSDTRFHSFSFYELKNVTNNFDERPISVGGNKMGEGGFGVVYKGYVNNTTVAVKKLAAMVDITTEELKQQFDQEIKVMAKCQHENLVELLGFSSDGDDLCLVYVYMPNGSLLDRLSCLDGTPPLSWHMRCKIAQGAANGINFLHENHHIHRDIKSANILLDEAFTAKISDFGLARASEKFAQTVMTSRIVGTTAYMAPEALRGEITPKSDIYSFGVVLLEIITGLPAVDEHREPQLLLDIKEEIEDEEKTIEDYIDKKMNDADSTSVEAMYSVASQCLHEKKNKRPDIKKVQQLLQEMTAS

`Cc1ccc(NC(=O)c2ccc(C)c(C(F)(F)F)c2)cc1C#Cc1nn(C2CCC(O)CC2)c2ncnc(N)c12` (centres unmarked) has a remaining signal of 101% (cell-free assay; 10 µM).
`COc1cc2nccc(Oc3ccc(NC(=O)c4c5n(n(-c6ccc(F)cc6)c4=O)CCCC5)cc3)c2cc1OC` has an inhibition of -19% (enzyme activity, inhibitor; 0.1 µM).
The inhibition of `CCN(CC)CCNC(=O)c1c(C)[nH]c(/C=C2\C(=O)Nc3ccc(F)cc32)c1C` is reported as 89% (enzyme activity, inhibitor; 10 µM).
`CC(C)(C)c1nc(-c2cccc(NS(=O)(=O)c3c(F)cccc3F)c2F)c(-c2ccnc(N)n2)s1` gave a remaining activity of 103% (enzyme activity, inhibitor, radiometric; 1 µM).
`O=C1Nc2ccc(Cl)cc2C1=Cc1cc(Cl)c(O)c(Cl)c1` gave a remaining signal of 101% (cell-free assay; 0.5 µM).
`Cc1ccc(C(=O)NCc2ccsc2)cc1C#Cc1cn(C(C)C)c2ncnc(N)c12` has an activity vs control of 88% (enzyme activity, inhibitor; 1 µM).
For `N#CC1(c2ccccn2)CCN(Cc2cc(C(=O)N3CCCC3)c(=O)n3ccccc23)CC1`, the remaining binding was 100% (cell-free assay, competition with immobilised ligand; 1 µM).
The remaining activity of `O=C(Nc1cnn(-c2csc(C(=O)NC3COC3)c2)c1)Nc1ccccc1Cl` is reported as 92.1% (enzyme activity, inhibitor; 5 µM).
`Cc1cc(NC(=O)c2cccc3cc(-c4cccc5[nH]nc(N)c45)ccc23)ccc1F` gave an activity vs control of 99% (enzyme activity, inhibitor; 0.1 µM).
`N#CCCc1ccc2c(c1)-c1[nH]c3ccc([N+](=O)[O-])cc3c1CC(=O)N2` gave a remaining signal of 155% (cell-free assay; 0.5 µM).
For `COc1cc2ncnc(Nc3ccc(Oc4ccccc4)cc3C)c2cc1OC`, the inhibition was 0% (enzyme activity, inhibitor; 1 µM).
The remaining binding of `C[C@H](c1cccc(C#N)c1)n1cc(Cl)cc(C(N)=O)c1=N` is reported as 82% (cell-free assay, competition with immobilised ligand; 1 µM).
With `CC(C)(O)[C@H]1CC[C@H](Nc2ccc3ncc(-c4cccc(C(F)(F)F)c4)n3n2)CC1` the remaining activity was 64.2% (enzyme activity, inhibitor; 1 µM).
For `COc1cc2c(Nc3ccc(Br)cc3F)ncnc2cc1OCC1CCN(C)CC1`, the remaining signal was 35.3% (cell-free assay; 0.5 µM).
For `C[C@@]1(Cc2ccc(C#N)cc2)C(=O)N(c2cc(Cl)cc(Cl)c2)c2ncc(C(=O)NC3(c4nc(C5CCC5)no4)CC3)n21`, the remaining binding was 100% (cell-free assay, competition with immobilised ligand; 1 µM).
For `O=C(CSc1nc2nccnc2c(=O)n1CCc1ccccc1)Nc1nccs1`, the inhibition was 10% (enzyme activity, inhibitor; 10 µM).
`CN(C)C1CCN(CC#Cc2nn(C3CCCC3)c3nc(NCc4ccccc4)ncc23)C1` (centres unmarked) gave an inhibition of 3% (enzyme activity, inhibitor, FRET; 1 µM).
The remaining activity of `FC(F)c1nc2ccccc2n1-c1nc(N2CCOCC2)nc(N2CCOCC2)n1` is reported as 102% (enzyme activity, inhibitor; 10 µM).
The remaining binding of `CS(=O)(=O)N1CCCC(NC(=O)[C@H](CCC2CCCCC2)NC(=O)c2ccc(CNC(=O)c3cnc4ccccn34)cc2)C1` (some centres unmarked) is reported as 100% (cell-free assay, competition with immobilised ligand; 0.1 µM).
With `COc1cc(Cl)c(C(=O)N[C@@H](CN[C@H]2CC[C@@H](N)CC2)Cc2ccc(C#N)cc2)cc1-c1ccc(CN[C@H](C)c2ccc(C)cc2)o1` the remaining activity was 89% (enzyme activity, inhibitor; 1 µM).
`COc1ccc(COc2ccc(Cc3cnc(N)nc3N)cc2OC)cc1` has a remaining signal of 110% (cell-free assay; 0.5 µM).
The remaining binding of `CC(=O)Nc1c(C(C)=O)c(=O)n(C)c2nc(-c3ccc(Cl)cc3Cl)c(-c3ccc(Cl)cc3)cc12` is reported as 100% (cell-free assay, competition with immobilised ligand; 1 µM).
The remaining activity of `Oc1cccc(-c2nc(N3CCOCC3)c3oc4ncccc4c3n2)c1` is reported as 119% (enzyme activity, inhibitor; 10 µM).
`c1ccc(N2CCN(Cc3nc4ccccc4[nH]3)CC2)nc1` has a remaining binding of 100% (binding, competition with immobilised ligand; 1 µM).
With `COc1cc(/C=C/C(=O)CC(=O)/C=C/c2ccc(O)c(OC)c2)ccc1O` the activity vs control was 71% (enzyme activity, inhibitor; 1 µM).
For `CC1=C(C#N)C(c2ccc3c(c2)c(NC(=O)c2ccccc2C)nn3C)C(C#N)=C(C)N1`, the remaining binding was 7.5% (cell-free assay, competition with immobilised ligand; 1 µM).
`Nc1ncnc2occ(-c3ccc(NC(=O)Nc4cc(C(F)(F)F)ccc4F)cc3)c12` has a remaining signal of 46% (cell-free assay, inhibitor; 20 µM).
For `CNCc1ccccc1-c1csc([C@@H](C)Nc2nc(C)nc3cc(OC)c(OC)cc23)c1`, the remaining binding was 76% (cell-free assay, competition with immobilised ligand; 1 µM).
`FC(F)(F)Oc1cccc(-c2cnc3ccc(-c4ccncc4)nn23)c1` gave an activity vs control of 12% (enzyme activity, inhibitor, radiometric; 1 µM).
